Most compounds without a hit are left out; they make up all but 1.4% or so of the library.
PvdQ acylase – P. aeruginosa PvdQ acylase inhibitors, primary screen, biochemical, fluorescence, plate reader and imaging, single point; PvdQ acylase [Pseudomonas aeruginosa LESB58]; purified PvdQ acylase; inhibition, % at 10 µM; actives 0.063% (n = 340,000); AID 488965, 2010; in the data active = inhibition above about 30%, passing the limit was not always enough; inconclusive = no clear call, values can overlap the other calls;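 also: 0% = vehicle neutral wells and 100% = reference inhibitor wells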
CAL PDZ FP-1 – CAL PDZ peptide-binding inhibitors, primary screen, biochemical, fluorescence polarization, Cer-tagged CAL PDZ, HTS; Golgi-associated PDZ and coiled-coil motif-containing protein (Homo sapiens), Q9HD26; purified CAL PDZ, TMR-peptide fluorescence polarization, 1 h; inhibition, % at 20 µM; actives 0.02% (n = 330,000);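 active = highest replicate inhibition of at least 40%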;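 also: plate controls were DMSO neutral control wells for no effect and unlabeled competitor peptide control wells for full effect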
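Control set: unlabelled peptide and DMSO controls / Material: purified CerCALP PDZ construct / Timing: 1 h incubation at room temperature before polarization reading / Doses: 20 µM, one dose / Detection: fluorescence polarization (mP)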
Glyco luc inh – increase of ERlucT glycosylation luciferase signal, primary screen, N-linked glycosylation inhibitor project, D54 ERlucT cells, luminescence, set 2 | D54 ERlucT glycosylation luciferase reporter, 24 h; percent of 100 nM tunicamycin response | reporter increase, % at 12.5 µM | actives 0.23% (n = 360,000);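 active = mean luciferase reporter signal, scaled so untreated is 0 and the glycosylation-blocking control 100, at or above a set limit in every replicate; inconclusive = mean reaches the limit but not every replicate does; inactive = mean below the limit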;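 also: luciferase carries N-glycosylation sites so blocking glycosylation raises the light; 0% = median of neutral control wells and 100% = median of 100 nM tunicamycin wells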
CAL PDZ FP-2 – untagged CAL PDZ binding inhibitors, primary screen, biochemical, fluorescence polarization, HTS; purified CAL PDZ, TMR-peptide fluorescence polarization, 1 h; Golgi-associated PDZ and coiled-coil motif-containing protein (Homo sapiens), Q9HD26; actives 0.92% (n = 300,000); AID 602252, 2012; inhibition, % at 24.9 µM;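 active = mean inhibition of at least 30% with at least half of replicates also reaching 30%; inconclusive = no clear call, values can overlap the other calls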;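 also: 0% = DMSO neutral control and 100% = excess unlabeled competitor peptide PRC23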
Vif inh – HIV Vif self-association inhibitors, primary screen, imaging, HEK293T, single point | AID 602346, 2012 | actives 0.35% (n = 340,000) | HEK293T cells, Vif self-association by quenched fluorescence, 24 h | inhibition, % at 7.49 µM; in the data active = inhibition above about 50%, passing the limit was not always enough; inconclusive = no clear call, values can overlap the other calls; inactive = below about 31%
CDK5 inh – inhibitors of human CDK5/p35 kinase, primary screen, biochemical, single concentration; Cyclin-dependent kinase 5 (Homo sapiens) + Cyclin-dependent kinase 5 activator 1 (Homo …; actives 0.01% (n = 330,000); Recombinant CDK5/p35, ADP-Glo luminescence, 60 min; inhibition, % at 10 µM;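 active = highest replicate inhibition of at least 50% and at least 75% of replicates reaching 50%; inconclusive = only one of the two criteria met; inactive = both criteria failed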;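 also: plate controls were DMSO neutral control for no effect and GW8510 at 10 µM for full effect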
Target sequence (Q00535 whole entry, looked up): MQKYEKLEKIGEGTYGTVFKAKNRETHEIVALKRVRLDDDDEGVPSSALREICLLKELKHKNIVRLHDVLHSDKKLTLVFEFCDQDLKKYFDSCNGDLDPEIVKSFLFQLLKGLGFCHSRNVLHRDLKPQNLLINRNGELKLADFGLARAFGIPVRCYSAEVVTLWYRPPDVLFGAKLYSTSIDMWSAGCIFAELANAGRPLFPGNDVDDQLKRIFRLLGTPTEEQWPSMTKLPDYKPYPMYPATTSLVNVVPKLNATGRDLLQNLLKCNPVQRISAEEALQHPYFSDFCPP
Target sequence (Q15078 whole entry, looked up): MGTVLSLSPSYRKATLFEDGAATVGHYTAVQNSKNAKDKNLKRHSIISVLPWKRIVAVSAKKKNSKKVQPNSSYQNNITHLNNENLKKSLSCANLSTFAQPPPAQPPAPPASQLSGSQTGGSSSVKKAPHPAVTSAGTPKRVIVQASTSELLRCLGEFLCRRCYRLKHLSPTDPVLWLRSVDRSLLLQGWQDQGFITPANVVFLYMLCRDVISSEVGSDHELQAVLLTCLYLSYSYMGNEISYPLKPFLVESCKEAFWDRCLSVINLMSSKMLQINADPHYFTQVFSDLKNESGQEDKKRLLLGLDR
* hit, by the source's call; i = inactive; ? = inconclusive; . = no result given.

SMILES	PvdQ acylase	CAL PDZ FP-1	Glyco luc inh	CAL PDZ FP-2	Vif inh	CDK5 inh
CC(=O)c1ccc(N2C(=O)CC(N3CCN(S(=O)(=O)c4cc(C)ccc4C)CC3)C2=O)cc1 (stereo unspecified)	-13	-2	2	-1	16	-1
COc1cccc(OCCCCN2CC(C)OC(C)C2)c1 (stereo unspecified)	-17	-1	0	42*	5	0
O=C(CS(=O)(=O)c1ccccc1)c1cc2ccccc2oc1=O	-1	-2	-4	-3	-5	1
CCOC(=O)c1c(C)oc2c(F)c(F)c(F)c(F)c2c1=O	11	-2	31*	1	-5	2
CC1CCN(S(=O)(=O)c2cccc3cccnc23)CC1	3	-3	-1	14	-18	-1
CCC(C)C(=O)Nn1c(C2CC2)nc2cc(OC)c(OC)cc2c1=O (stereo unspecified)	-7	0	1	3	125*	1
C/C(=N\NC(=O)CNC(=O)c1ccc2c(c1)OCCO2)c1ccco1	-6	0	0	7	11	1
COc1ccccc1NC(=O)N(C)C[C@@H]1OCc2cnnn2CCCC(=O)N([C@@H](C)CO)C[C@H]1C	.	.	3	.	-4	.
O=[N+]([O-])c1ccc(/C=N/N=C/c2ccc([N+](=O)[O-])o2)o1	7	-2	-19	-2	53*	0
CCn1c(=NC(=O)C2COc3ccccc3O2)sc2c(OC)ccc(OC)c21 (stereo unspecified)	-6	0	2	3	71*	1
O=C(COC(=O)Cc1c(F)cccc1Cl)Nc1nnc(-c2ccccc2)o1	-11	-3	1	-2	-3	-1
Cc1ccc(S(=O)(=O)N(C)c2ccc(OC(C)C(=O)N3CCCC3)cc2)cc1C (stereo unspecified)	-1	0	1	6	2	0
CC(C)CN=c1cc(-c2ccccc2)oc2ccc(Cl)cc12	-6	-1	16	-4	-18	-1
COc1cc(C(=O)N/N=C(\C)c2ccc3c(c2)OCO3)cc(OC)c1OC	-6	.	34*	-3	2	-1
CCCSc1ccc([C@@H]2[C@@H]3C(=O)N(C)C(=O)[C@@H]3[C@]3(C(=O)OC)CCCN23)cc1OC	4	-1	1	0	5	-1
COc1cc(NC(=S)N2CCN(S(=O)(=O)c3ccc(F)cc3)CC2)cc(OC)c1	-13	-2	-1	48*	11	0
Cc1ccc2nsnc2c1NC(=O)COc1ccccc1	-6	-1	-2	9	2	-1
COc1cc(Cl)c(C)cc1NC(=O)CN1CCN(C(=O)C2CC2)CC1	-14	-1	28*	.	19	0
CC(=O)Oc1ccccc1C(=O)N(C1CCCCC1)C1CCCCC1	-7	-1	-5	-2	6	0
CCc1nnc(NS(=O)(=O)c2ccc(N)cc2)s1	-9	0	1	-1	-2	0
CCN(CC(=O)NCc1cccs1)C(=O)C(c1ccccc1)c1ccccc1	-5	0	-3	2	-13	-1
CCn1c(CC(=O)Nc2ccccc2)nnc1SCC(=O)Nc1nnc(C)s1	-6	-1	-3	-5	68*	1
COc1ccc(S(=O)(=O)N(C)C)cc1NC(=O)CN1CCN(C(=O)C2CC2)CC1	-11	0	4	0	-5	-1
Cc1ccc(C(C#N)c2ccc(Cl)nn2)cc1 (stereo unspecified)	86*	0	-1	-2	-3	1
CCn1ncc(Br)c1C(=O)Nc1cccc(F)c1	-21	23	4	33*	-2	-1
SMILES	PvdQ acylase	CAL PDZ FP-1	Glyco luc inh	CAL PDZ FP-2	Vif inh	CDK5 inh
CC(C)(C)NC(=O)NC(=O)CN1CCCc2ccccc21	-4	-1	-1	0	i	0
Cc1ccc(S(=O)(=O)Cc2cc(F)c([N+](=O)[O-])cc2[N+](=O)[O-])cc1	-14	-1	18	47*	3	3
COc1cc(NC(=O)CNC(=O)Cn2cnc3sc(C)c(C)c3c2=O)cc(OC)c1OC	.	.	1	.	15	.
CC1(C(=O)NCc2ccco2)Cc2c(-c3cccc(C(N)=O)c3)ccnc2O1 (stereo unspecified)	.	.	38*	.	14	.
CCOC(=O)Nc1c2ccccc2nc2ccccc12	-22	0	34*	7	-4	1
COCCCNC(=O)c1cccc2c(-c3ccnn3C)coc12	.	.	1	.	9	.
O=[N+]([O-])c1cc(S(=O)(=O)Nc2ccc(Cl)cc2)ccc1N/N=C/c1ccncc1	3	-1	-12	-2	67*	0
CCOc1ccc(NC(=O)CN(C)CC(=O)NC2CCCc3ccccc32)cc1OCC (stereo unspecified)	-13	0	3	40*	-1	1
COc1ccccc1CNc1ccc2nnc(CCNC(=O)c3ccc(C)cc3)n2n1	-14	-2	1	-5	-4	0
CCS(=O)(=O)c1nc(S(=O)(=O)c2ccc(C)cc2)c(N2CCC3(CC2)OCCO3)s1	10	0	0	-3	-1	0
Cc1ccc(S(=O)(=O)N(C)CC(=O)O/N=C(\N)c2cccc(Br)c2)cc1	2	-1	-3	-4	-5	0
CCCc1cc(C(=O)N2CCCC(Cc3cccc(Cl)c3)(C(=O)OCC)C2)n(C)n1 (stereo unspecified)	-7	1	-3	-2	-3	1
CN(C)c1ccc(C(C[N+](=O)[O-])c2c(N)n(C)c(=O)n(C)c2=O)c(F)c1C#N (stereo unspecified)	10	-1	28*	0	-2	1
COC(=O)c1cc(-c2ccc(OC)cc2)on1	95*	1	1	-4	-15	-2
Cc1ccc(S(=O)(=O)N(C)c2ccc(OC(=O)c3cccs3)cc2)cc1C	-19	-1	2	49*	-9	-1
Cc1cc(C(=O)CSc2nnnn2C)c(C)n1CCc1ccc(F)cc1	-16	-2	0	39*	-1	-2
CC(C)(C)NCC(O)CON=C1c2ccccc2-c2ccccc21 (stereo unspecified)	-11	14	35*	-5	-4	0
COc1cccc(CN(C)S(=O)(=O)c2ccccc2Br)c1	-4	0	-1	2	-5	0
NS(=O)(=O)c1ccc(NC(=O)COC(=O)Cc2c[nH]c3ccccc23)cc1	2	-1	0	-3	3	-1
